# Reference: ChEMBL document CHEMBL1123874, “Polychlorinated biphenyls and related compound interactions with specific binding sites for thyroxine in rat liver nuclear extracts” (J Med Chem, 1987)
# How the values were obtained:
# Rattus norvegicus [1] = test: Number of T4 binding sites in rat liver from TCDD treated rats at a dose of 37 ug/Kg; format: functional
# Outline: (§1)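 Male Sprague–Dawley rats (200–250 g), five per group, gavaged with TCDD (0, 12, 25, 37 or 50 µg/kg) in corn oil at 0.1 mL/kg; controls got corn oil. Livers were taken after 9 days and pooled per group. Nuclear extract (10 µg protein, buffer B, pH 7.6) was incubated 2 h at 25 °C with 0.1–2.4 nM [125I]T4. Bound ligand was isolated on Sephadex G-25, specific binding taken as total minus excess-T4, Scatchard analysis, duplicates.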
# Rattus norvegicus [2] = species: Rattus norvegicus; test: Serum T4 level was determined in rats; format: functional, organism-based
# Outline: (§2)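 Male Sprague–Dawley rats (200–250 g, 6 weeks old), in groups of five, were dosed by gavage with TCDD at 0, 12, 25, 37 or 50 µg/kg body weight in corn oil (0.1 mL/kg). Controls received corn oil alone. Animals were killed by CO2 9 days after dosing.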
# Rattus norvegicus [3] = test: Number of T4 binding sites in rat liver from TCDD treated rats at a dose of 12 ug/Kg; format: functional; outline: as §1
# Rattus norvegicus [4] = test: Number of T4 binding sites in rat liver from TCDD treated rats at a dose of 50 ug/Kg; format: functional; outline: as §1
# Rattus norvegicus [5] = test: Liver weight was determined in TCDD-treated rat at a dose of 12 ug/Kg; format: functional; outline: as §2
# Rattus norvegicus [6] = test: Body weight was determined in TCDD-treated rat at a dose of 12 ug/Kg; format: functional; outline: as §2
# [7] = Binding affinity of [125I]T4 to rat liver nuclear extract at a dose of 12 ug/Kg; outline: as §1
# [8] = Binding affinity of [125I]T4 to rat liver nuclear extract at a dose of 25 ug/Kg; outline: as §1
# Rattus norvegicus [9] = species: Rattus norvegicus; test: Liver weight was determined in rats; format: functional; outline: as §2
# [10] = Binding affinity of [125I]T4 to rat liver nuclear extract (CONTROL); outline: as §1
# Rattus norvegicus [11] = species: Rattus norvegicus; test: Number of T4 binding sites in rat liver from TCDD treated rats; format: functional; outline: as §1
# Rattus norvegicus [12] = test: Serum T4 level was determined in TCDD-treated rat at a dose of 12 ug/Kg; format: functional, organism-based; outline: as §2
# Rattus norvegicus [13] = test: Serum T4 level was determined in TCDD-treated rat at a dose of 25 ug/Kg; format: functional, organism-based; outline: as §2
# Rattus norvegicus [14] = test: Body weight was determined in TCDD-treated rats at a dose of 50 ug/Kg; format: functional; outline: as §2
# Rattus norvegicus [15] = test: Number of T4 binding sites in rat liver from TCDD treated rats at a dose of 25 ug/Kg; format: functional; outline: as §1
# Rattus norvegicus [16] = species: Rattus norvegicus; test: Body weight (after treatment) was determined; format: functional; outline: as §2
# Rattus norvegicus [17] = test: Body weight was determined in TCDD-treated rats at a dose of 25 ug/Kg; format: functional; outline: as §2
# Rattus norvegicus [18] = test: Serum T4 level was determined in TCDD-treated rat at a dose of 37 ug/kg; format: functional, organism-based; outline: as §2
# Rattus norvegicus [19] = test: Liver weight was determined in TCDD-treated rats at a dose of 50 ug/Kg; format: functional; outline: as §2
# [20] = Binding affinity of [125I]T4 to rat liver nuclear extract at a dose of 50 ug/Kg; outline: as §1
# Rattus norvegicus [21] = test: Liver weight was determined in TCDD-treated rats at a dose of 37 ug/Kg; format: functional; outline: as §2
# Rattus norvegicus [22] = test: Liver weight was determined in TCDD-treated rats at a dose of 25 ug/Kg; format: functional; outline: as §2
# [23] = Binding affinity of [125I]-T4 to rat liver nuclear extract at a dose of 37 ug/Kg; outline: as §1
# Rattus norvegicus [24] = test: Body weight was determined in TCDD-treated rats at a dose of 37 ug/Kg; format: functional; outline: as §2
# Rattus norvegicus [25] = test: Serum T4 level was determined in TCDD-treated rat at a dose of 50 ug/Kg; format: functional, organism-based; outline: as §2
smiles,measurement,setting,value
"Clc1cc2c(cc1Cl)Oc1cc(Cl)c(Cl)cc1O2 [2,3,7,8-TETRACHLORODIBENZO-P-DIOXIN]",Activity,Rattus norvegicus [1],<8.71 nM/mg
same,Serum T4,Rattus norvegicus [2],7.6 µg/dL
same,Activity,Rattus norvegicus [3],<4.06 nM/mg
same,Activity,Rattus norvegicus [4],<6.65 nM/mg
same,Weight,Rattus norvegicus [5],<18.9 g
same,Weight,Rattus norvegicus [6],293 g
same,Kd,[7],0.48 nM
same,Kd,[8],0.56 nM
same,Weight,Rattus norvegicus [9],15.1 g
same,Kd,[10],0.7 nM
same,Activity,Rattus norvegicus [11],<3.24 nM/mg
same,Serum T4,Rattus norvegicus [12],< 5.6 µg/dL
same,Serum T4,Rattus norvegicus [13],< 4.4 µg/dL
same,Weight,Rattus norvegicus [14],<271 g
same,Activity,Rattus norvegicus [15],<4.12 nM/mg
same,Weight,Rattus norvegicus [16],302 g
same,Weight,Rattus norvegicus [17],<273 g
same,Serum T4,Rattus norvegicus [18],< 4.1 µg/dL
same,Weight,Rattus norvegicus [19],<19.9 g
same,Kd,[20],0.72 nM
same,Weight,Rattus norvegicus [21],<19.3 g
same,Weight,Rattus norvegicus [22],<18.3 g
same,Kd,[23],0.69 nM
same,Weight,Rattus norvegicus [24],<274 g
same,Serum T4,Rattus norvegicus [25],< 4.2 µg/dL
